Measurements: ChEMBL document CHEMBL1149911, “Design and synthesis of peripherally restricted transient receptor potential vanilloid 1 (TRPV1) antagonists” (J Med Chem, 2008)

Legend:
[1] = Ratio of drug level in brain to plasma in Sprague-Dawley rat at 5 mg/kg, iv; format: ADME, organism-based; parameters: dose 5 mg/kg, route intravenous
Outline: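 Male Sprague-Dawley rats received a single iv dose of 5 mg/kg as a solution in DMSO (n = 3). Plasma and nonperfused whole brain were collected 30 min after dosing. Total compound concentration was measured by HPLC and expressed as a brain-to-plasma ratio.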

[2] = biological target: T1, Transient receptor potential cation channel subfamily V member 1 (Rattus norvegicus, UniProt O35433); experiment: Antagonist activity at rat TRPV1 expressed in CHO cells assessed as inhibition of capsaicin-induced calcium influx; format: functional, cell-based
T1 sequence (O35433 whole entry): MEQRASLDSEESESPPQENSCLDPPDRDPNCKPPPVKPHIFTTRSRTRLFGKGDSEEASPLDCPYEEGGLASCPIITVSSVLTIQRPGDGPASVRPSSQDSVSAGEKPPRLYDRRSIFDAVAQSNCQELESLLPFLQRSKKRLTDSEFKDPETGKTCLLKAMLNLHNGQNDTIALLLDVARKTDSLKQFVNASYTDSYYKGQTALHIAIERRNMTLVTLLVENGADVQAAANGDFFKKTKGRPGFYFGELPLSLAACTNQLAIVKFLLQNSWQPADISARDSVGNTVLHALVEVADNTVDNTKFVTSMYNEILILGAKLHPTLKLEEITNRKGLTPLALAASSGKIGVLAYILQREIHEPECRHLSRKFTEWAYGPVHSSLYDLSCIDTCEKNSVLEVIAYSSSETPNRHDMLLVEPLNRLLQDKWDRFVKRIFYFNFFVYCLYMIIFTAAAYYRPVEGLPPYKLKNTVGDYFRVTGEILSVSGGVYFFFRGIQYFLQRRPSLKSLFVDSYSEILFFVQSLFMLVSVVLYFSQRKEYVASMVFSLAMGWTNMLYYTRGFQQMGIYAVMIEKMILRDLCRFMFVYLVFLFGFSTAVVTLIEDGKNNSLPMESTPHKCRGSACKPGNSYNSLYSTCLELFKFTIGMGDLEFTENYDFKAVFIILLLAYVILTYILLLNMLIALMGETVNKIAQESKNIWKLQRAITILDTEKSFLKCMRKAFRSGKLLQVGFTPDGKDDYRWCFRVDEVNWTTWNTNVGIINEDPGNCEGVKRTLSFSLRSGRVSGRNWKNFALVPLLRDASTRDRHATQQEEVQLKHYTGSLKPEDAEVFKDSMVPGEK
Outline: (§1)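 CHO cells stably expressing rat TRPV1. Uptake of 45Ca2+ was triggered by capsaicin (500 nM) or by acid (pH 5), and test compounds were run over a concentration range. IC50 values are the mean ± SEM of at least two experiments, with triplicate wells at each concentration.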

[3] = biological target: T1, Transient receptor potential cation channel subfamily V member 1; experiment: Antagonist activity at rat TRPV1 expressed in CHO cells assessed as inhibition of pH 5 acid-induced calcium influx; format: functional, cell-based; outline: as §1
[4] = Drug level in blood of Sprague-Dawley rat with capsaicin-induced flinching at 10 mg/kg, po administered 1 hr before capsaicin challenge; format: ADME, organism-based; parameters: dose 10 mg/kg, route oral; conditions: read-out: Drug uptake
[5] = system: Rattus norvegicus; experiment: Inhibition of capsaicin-induced flinching in Sprague-Dawley rat at 10 mg/kg, po administered 1 hr before capsaicin challenge; format: functional
Outline: (§2)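 Rats received the test compound orally, then capsaicin. In vivo on-target activity was scored as percent inhibition of the capsaicin-evoked flinching response.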

[6] = system: Rattus norvegicus; experiment: Inhibition of capsaicin-induced flinching in Sprague-Dawley rat at 3 mg/kg, po administered 1 hr before capsaicin challenge; format: functional; outline: as §2
[7] = Drug level in blood of Sprague-Dawley rat with capsaicin-induced flinching at 3 mg/kg, po administered 1 hr before capsaicin challenge; format: ADME, organism-based; parameters: dose 3 mg/kg, route oral; conditions: read-out: Drug uptake
[8] = system: Blood; experiment: Drug level in blood of Sprague-Dawley rat telemetry model at 10 mg/kg, po; format: ADME, organism-based; parameters: dose 10 mg/kg, route oral; conditions: in vivo
[9] = system: Rattus norvegicus; experiment: Toxicity assessed as increase in body core temperature in Sprague-Dawley rat at 10 mg/kg, po by radiotelemetry relative to control; format: organism-based; parameters: dose 10 mg/kg, route oral; conditions: in vivo
[10] = system: Blood; experiment: Drug level in blood of Sprague-Dawley rat telemetry model at 3 mg/kg, po; format: ADME, organism-based; parameters: dose 3 mg/kg, route oral; conditions: in vivo
[11] = system: Rattus norvegicus; experiment: Toxicity assessed as increase in body core temperature in Sprague-Dawley rat at 3 mg/kg, po by radiotelemetry relative to control; format: organism-based; parameters: dose 3 mg/kg, route oral; conditions: in vivo
[12] = system: Rattus norvegicus; experiment: Inhibition of capsaicin-induced flinching in Sprague-Dawley rat at 1 mg/kg, po administered 1 hr before capsaicin challenge; format: functional; outline: as §2
[13] = Drug level in blood of Sprague-Dawley rat with capsaicin-induced flinching at 1 mg/kg, po administered 1 hr before capsaicin challenge; format: ADME, organism-based; parameters: dose 1 mg/kg, route oral; conditions: read-out: Drug uptake
[14] = system: Rattus norvegicus; experiment: Inhibition of capsaicin-induced flinching in Sprague-Dawley rat at 0.3 mg/kg, po administered 1 hr before capsaicin challenge; format: functional; outline: as §2
[15] = system: Rattus norvegicus; experiment: Toxicity assessed as increase in body core temperature in Sprague-Dawley rat at 1 mg/kg, po by radiotelemetry relative to control; format: organism-based; parameters: dose 1 mg/kg, route oral; conditions: in vivo
[16] = Drug level in blood of Sprague-Dawley rat with capsaicin-induced flinching at 0.3 mg/kg, po administered 1 hr before capsaicin challenge; format: ADME, organism-based; parameters: dose 0.3 mg/kg, route oral; conditions: read-out: Drug uptake
[17] = system: Blood; experiment: Drug level in blood of Sprague-Dawley rat telemetry model at 1 mg/kg, po; format: ADME, organism-based; parameters: dose 1 mg/kg, route oral; conditions: in vivo
[18] = biological target: T2, Transient receptor potential cation channel subfamily V member 1 (Homo sapiens, UniProt Q8NER1); experiment: Antagonist activity at human TRPV1 assessed as inhibition of capsaicin-induced calcium influx; format: functional
T2 sequence (Q8NER1 whole entry): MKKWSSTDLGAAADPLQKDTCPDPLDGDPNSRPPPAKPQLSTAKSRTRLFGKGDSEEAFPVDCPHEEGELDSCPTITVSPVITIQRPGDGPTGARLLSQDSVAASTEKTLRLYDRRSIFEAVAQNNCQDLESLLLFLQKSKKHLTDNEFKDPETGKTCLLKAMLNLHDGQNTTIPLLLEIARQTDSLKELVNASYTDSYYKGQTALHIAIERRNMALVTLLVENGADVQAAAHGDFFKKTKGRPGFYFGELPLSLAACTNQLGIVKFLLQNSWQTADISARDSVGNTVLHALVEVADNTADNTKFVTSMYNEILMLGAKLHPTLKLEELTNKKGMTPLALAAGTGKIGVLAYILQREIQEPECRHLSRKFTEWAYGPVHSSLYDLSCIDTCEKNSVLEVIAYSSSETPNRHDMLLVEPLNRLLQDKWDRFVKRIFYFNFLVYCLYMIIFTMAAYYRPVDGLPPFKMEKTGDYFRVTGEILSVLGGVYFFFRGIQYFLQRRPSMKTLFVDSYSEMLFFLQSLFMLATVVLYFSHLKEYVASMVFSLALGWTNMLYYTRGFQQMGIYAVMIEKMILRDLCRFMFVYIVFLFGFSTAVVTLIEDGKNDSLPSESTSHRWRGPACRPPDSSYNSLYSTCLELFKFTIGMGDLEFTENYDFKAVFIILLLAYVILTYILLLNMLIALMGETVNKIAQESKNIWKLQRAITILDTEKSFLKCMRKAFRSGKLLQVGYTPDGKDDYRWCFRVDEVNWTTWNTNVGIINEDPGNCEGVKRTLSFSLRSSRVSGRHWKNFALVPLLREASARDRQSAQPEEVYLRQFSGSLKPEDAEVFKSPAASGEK

[19] = system: Rattus norvegicus; experiment: Toxicity assessed as increase in body temperature in Sprague-Dawley rat at 0.1 to 3 mg/kg, po after 60 mins; format: organism-based; parameters: dose 0.1-3 mg/kg, route oral; conditions: in vivo, 1 h
Outline: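 Rodents were dosed orally at 0.1–3 mg/kg. Body temperature was recorded 60 min after drug administration and compared across doses.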

[20] = system: Rattus norvegicus; experiment: Inhibition of capsaicin-induced flinching in po dosed rat; format: functional, organism-based; outline: as §2
[21] = biological target: T2, Transient receptor potential cation channel subfamily V member 1; experiment: Antagonist activity at human TRPV1 assessed as inhibition of low pH-induced calcium influx; format: functional

Row | Structure (SMILES) | Kp [1] | IC50 [2] [nM] | IC50 [3] [nM] | also measured
1 | Nc1nc2c(Oc3cc(-c4ccc(C(F)(F)F)cc4)ncn3)cccc2[nH]c1=O | 0.4 |  |  | 
2 | CC(=O)Nc1nc2c(Oc3cc(-c4ccc(C(F)(F)F)cc4)nc(N)n3)cccc2s1 | 0.44 |  |  | 
3 | CC(C)CN1CCCCC1CNc1nc(C(F)(F)F)ccc1-c1cc(Oc2cccc3[nH]c(=O)c(N)nc23)ncn1 (configuration not stated) | 0.25 | 0.9 | 1.7 | 
4 | Nc1nc2c(Oc3cc(-c4ccc(C(F)(F)F)cc4NC(=O)c4ccccn4)ncn3)cccc2[nH]c1=O | 0.21 | 0.7 | 0.7 | 
5 | CC(=O)Nc1nc2c(Oc3cc(-c4ccc(C(F)(F)F)cc4NC(=O)NC(C)(C)C)ncn3)cccc2s1 | 0.19 | 2.4 | 6 | 
6 | CC(C)(C)NC(=O)Nc1cc(C(F)(F)F)ccc1-c1cc(Oc2cccc3[nH]c(=O)c(N)nc23)ncn1 | 0.04 | 4.1 | 5.2 | concentration at 1 h [4]: 196 ng/mL; inhibition in vivo at 10 mg/kg [5]: 43%
7 | Nc1nc2c(Oc3cc(-c4ccc(C(F)(F)F)cc4NC(=O)c4ccncc4)ncn3)cccc2[nH]c1=O | 0.07 | 3.3 | 2.1 | concentration at 1 h [4]: 0.82 ng/mL; inhibition in vivo at 10 mg/kg [5]: 50%
8 | COC[C@H](C)Nc1nc(Oc2cccc3[nH]c(=O)c(N)nc23)cc(-c2ccc(C(F)(F)F)nc2N)n1 | 0.04 | 4.4 | 6.4 | concentration at 1 h [4]: 5.48 ng/mL; inhibition in vivo at 10 mg/kg [5]: 23%
9 | Nc1nc(C(F)(F)F)ccc1-c1cc(Oc2cccc3[nH]c(=O)c(N)nc23)ncn1 | 0.11 | 0.8 | 2.7 | inhibition in vivo at 3 mg/kg [6]: 100%; concentration at 1 h [7]: 252 ng/mL; Drug uptake [8]: 1129.62 ng/mL; Activity [9]: 1.1 °C
10 | COCCNc1nc(C(F)(F)F)ccc1-c1cc(Oc2cccc3[nH]c(=O)c(N)nc23)ncn1 | 0.04 | 0.7 | 1.3 | Drug uptake [10]: 25.35 ng/mL; Activity [11]: 0.6 °C; inhibition in vivo at 1 mg/kg [12]: 100%; concentration at 1 h [13]: 19 ng/mL
11 | Nc1nc2c(Oc3cc(-c4ccc(C(F)(F)F)nc4N[C@@H]4CCOC4)ncn3)cccc2[nH]c1=O | 0.09 | 1.1 | 0.8 | inhibition in vivo at 3 mg/kg [6]: 30%; concentration at 1 h [7]: 32.8 ng/mL
12 | COC[C@H](C)Nc1nc(Oc2cccc3[nH]c(=O)c(N)nc23)cc(-c2ccc(C(F)(F)F)cc2N)n1 | 0.07 | 3.8 | 2.7 | concentration at 1 h [4]: 342 ng/mL; Drug uptake [8]: 289.24 ng/mL; inhibition in vivo at 10 mg/kg [5]: 95%; Activity [9]: 1.2 °C
13 | Nc1nc(Oc2cccc3[nH]c(=O)c(N)nc23)cc(-c2ccc(C(F)(F)F)cc2)n1 | 0.07 | 3.7 | 2.6 | 
14 | COC[C@@H](C)Nc1nc(Oc2cccc3[nH]c(=O)c(N)nc23)cc(-c2ccc(C(F)(F)F)cc2)n1 | 0.15 | 0.3 | 0.3 | 
15 | COCCNc1nc(Oc2cccc3[nH]c(=O)c(N)nc23)cc(-c2ccc(C(F)(F)F)cc2)n1 | 0.05 | 0.6 | 0.8 | inhibition in vivo at 0.3 mg/kg [14]: 93%; Activity [15]: 0.7 °C; inhibition in vivo at 1 mg/kg [12]: 100%; concentration at 1 h [16]: 24.9 ng/mL; Drug uptake [17]: 100.29 ng/mL
16 | CC(O)CCNc1nc(Oc2cccc3[nH]c(=O)c(N)nc23)cc(-c2ccc(C(F)(F)F)cc2)n1 (configuration not stated) | 0.03 | 16.1 | 8.7 | concentration at 1 h [4]: 494 ng/mL; inhibition in vivo at 10 mg/kg [5]: 72%
17 | CC(Nc1nc(Oc2cccc3[nH]c(=O)c(N)nc23)cc(-c2ccc(C(F)(F)F)cc2)n1)c1ccccn1 (configuration not stated) | 0.04 | 2.8 | 5.7 | concentration at 1 h [4]: 267 ng/mL; Drug uptake [8]: 241.9 ng/mL; inhibition in vivo at 10 mg/kg [5]: 94%; Activity [9]: 0.5 °C
18 | COC[C@H](C)Nc1nc(Oc2cccc3[nH]c(=O)c(N)nc23)cc(-c2ccc(C(F)(F)F)cc2)n1 | 0.19 | 0.8 | 1 | 
19 | CC(=O)Nc1nc2c(Oc3cc(-c4ccc(C(F)(F)F)cc4N)ncn3)cccc2s1 | 0.93 | 15.9 | 3.6 | 
20 | CC(C)(C)CN1CCCCC1CNc1nc(Oc2cccc3[nH]c(=O)c(N)nc23)cc(-c2ccc(C(F)(F)F)cc2)n1 (configuration not stated) | 0.24 | 2 | 2.1 | 
21 | Nc1nc2c(Oc3cc(-c4ccc(C(F)(F)F)nc4NCCN4CCOCC4)ncn3)cccc2[nH]c1=O | 0.04 | 2.2 | 18.8 | inhibition in vivo at 3 mg/kg [6]: 60%; concentration at 1 h [7]: 67.1 ng/mL
22 | COCCNc1nc(Oc2cccc3[nH]c(=O)c(N)nc23)cc(-c2ccc(C(F)(F)F)cc2N)n1 | 0.1 | 4.3 | 5.9 | concentration at 1 h [4]: 298 ng/mL; inhibition in vivo at 10 mg/kg [5]: 71%
23 | Nc1cc(C(F)(F)F)ccc1-c1cc(Oc2cccc3[nH]c(=O)c(N)nc23)ncn1 | 0.23 | 1.5 | 3.9 | 
24 | Nc1nc(Oc2cccc3[nH]c(=O)c(N)nc23)cc(-c2ccc(C(F)(F)F)cc2N)n1 | 0.04 | 34.5 | 61.9 | 
25 | CC(=O)Nc1nc2c(Oc3cc(-c4ccc(C(F)(F)F)cc4)ncn3)cccc2s1 [AMG-517] |  |  |  | IC50 [18]: 0.8 nM; Activity [19]: Active; EC50 [20]: 0.33 mg/kg; IC50 [21]: 0.6 nM
